# Data: ChEMBL document CHEMBL1121835, “Synthesis and anxiolytic activity of 6-(substituted-phenyl)-1,2,4-triazolo[4,3-b]pyridazines” (J Med Chem, 1981)
# Calls of active or inactive are those of the source. No cut-off for these calls is given here.
# Legend:
# [1] = species on record: Rattus norvegicus; test: Anxiolytic activity for protection against pentylenetetrazole-induced convulsions.; assay type: functional, organism-based
# Method in brief: (§1)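 Rats in groups of 10, food-deprived 24 h, given 4–6 graded doses of compound orally (or ip where noted). PTZ at 23 mg/kg was injected iv into the caudal vein 60 min later. Protection meant no clonic seizure lasting at least 5 s. The number protected was counted and the ED50 estimated.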
# [2] = target: T1, GABA-A receptor; anion channel (Rattus norvegicus) (UniProt O09028+P15431+P18506+P18508+P19969+P20236+P23574+P23576+P28471+P28473+P30191+P62813+P63079+P63138+Q91ZM7+Q9ES14); test: In vitro inhibition of [3H]diazepam binding towards Benzodiazepine receptor at 1 uM; assay type: protein-complex assay
# [3] = test system: Rattus norvegicus; test: Hypotensive activity in saline-loaded spontaneously hypertensive rats following 100 mg/kg p.o. administration.; assay type: functional; set-up: unit not given beside the values; conditions: route oral
# Method in brief: (§2)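 Male Okamoto SH rats, about 300 g, gavaged with compound suspended in 2% boiled starch, with 0.9% NaCl loading at 25 mL/kg, at 0 h. An identical dose without saline followed at 24 h. Mean arterial pressure was taken by iliac artery puncture under local lidocaine at 28 h. Values are from one to three rats.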
# [4] = test system: Rattus norvegicus; test: In vivo protection against pentylenetetrazole-induced convulsions in the rat.; assay type: functional; method in brief: as §1
# [5] = test system: Rattus norvegicus; test: Hypotensive activity evaluated as mean arterial blood pressure (MABP) in saline-loaded spontaneously hypertensive rats dosed (per oral) at 25 mg/kg; assay type: functional; method in brief: as §2
# [6] = species on record: Rattus norvegicus; test: Anxiolytic activity for protection against pentylenetetrazole-induced convulsions in experiment 1; assay type: functional; conditions: Rattus norvegicus; read-out: ED50; method in brief: as §1
# [7] = species on record: Rattus norvegicus; test: Compound was evaluated for anxiolytic activity for protection against pentylenetetrazole-induced convulsions in experiment 2; assay type: functional; method in brief: as §1
# [8] = target: GABA-A receptor; anion channel; test: In vitro for inhibition of [3H]diazepam towards Benzodiazepine receptor from rat; assay type: protein-complex assay
# Method in brief: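 Rat frontal cortex homogenized in ice-cold 0.32 M sucrose; crude P2 synaptosomal fraction resuspended in 50 mM Tris-HCl pH 7.4. IC50 read graphically from % inhibition vs log concentration plots.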
# [9] = test system: Rattus norvegicus; test: Compound was evaluated for anxiolytic activity for protection against pentylenetetrazole-induced convulsions; No activity at 50 mg/Kg; assay type: functional, organism-based; method in brief: as §1
# [10] = target: T1, GABA-A receptor; anion channel (Rattus norvegicus); test: In vitro percent inhibition of [3H]diazepam binding to rat GABA-A benzodiazepine receptor at 1 uM; assay type: protein-complex assay
# [11] = test system: Rattus norvegicus; test: Compound was evaluated for anxiolytic activity for protection against pentylenetetrazole-induced convulsions administered intraperitoneally; assay type: functional; conditions: ip; method in brief: as §1
# [12] = species on record: Rattus norvegicus; test: Anxiolytic activity for protection against pentylenetetrazole-induced convulsions in experiment 2; assay type: functional; method in brief: as §1
# [13] = test system: Rattus norvegicus; test: Hypotensive activity evaluated as mean arterial blood pressure (MABP) in saline-loaded spontaneously hypertensive rats dosed (per oral) at 100 mg/kg; Toxic at 100 mg/Kg; assay type: functional, organism-based; method in brief: as §2
# [14] = test system: Rattus norvegicus; test: Compound was evaluated for anxiolytic activity for protection against pentylenetetrazole-induced convulsions administered orally; No activity at 50 mg/Kg; assay type: functional, organism-based; method in brief: as §1
# [15] = test system: Rattus norvegicus; test: Hypotensive activity evaluated as mean arterial blood pressure (MABP) in saline-loaded spontaneously hypertensive rats dosed (per oral) at 50 mg/kg; assay type: functional; method in brief: as §2
# [16] = species on record: Rattus norvegicus; test: Effect on […] seizures at 7 hr in rat; assay type: functional
# Method in brief: (§3)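 Rats, oral dosing at three dose levels with six rats per dose; PTZ challenge (23 mg/kg iv, caudal vein) at the stated interval after dosing. Animals scored as protected if free of at least 5 s of uninterrupted clonic seizures. The median effective dose (mg/kg) is reported with its 95% confidence interval.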
# [17] = species on record: Rattus norvegicus; test: Effect on […] seizures at 3 hr in rat; assay type: functional; method in brief: as §3
# [18] = species on record: Rattus norvegicus; test: Effect on […] seizures at 6 hr in rat; assay type: functional; method in brief: as §3
# [19] = species on record: Rattus norvegicus; test: Effect on […] seizures at 4 hr in rat; assay type: functional; method in brief: as §3
# [20] = species on record: Rattus norvegicus; test: Effect on […] seizures at 0.5 hr in rat; assay type: functional; method in brief: as §3
# [21] = species on record: Rattus norvegicus; test: Effect on […] seizures at 5 hr in rat; assay type: functional; method in brief: as §3
# [22] = species on record: Rattus norvegicus; test: Effect on […] seizures at 2 hr in rat; assay type: functional; method in brief: as §3
# [23] = species on record: Rattus norvegicus; test: Effect on […] seizures at 1 hr in rat; assay type: functional; method in brief: as §3
# [24] = test system: Rattus norvegicus; test: Compound was evaluated for anxiolytic activity for protection against pentylenetetrazole-induced convulsions; No activity at 50 mg/kg; assay type: functional, organism-based; set-up: dose 50 mg/kg; method in brief: as §1
smiles,measurement,setting,value
Cc1cc(-c2ccc(F)cc2)nn2c(C)nnc12,ED50,[1],inactive
same,inhibition,[2],< 10%
same,MABP,[3],126
CCc1nnc2ccc(-c3ccc(C(F)(F)F)cc3)nn12,ED50,[4],~50 mg/kg
same,MABP,[3],129
same,MABP,[5],157
FC(F)(F)c1cccc(-c2ccc3nncn3n2)c1,ED50,[6],4.5 mg/kg
same,inhibition,[2],55%
same,MABP,[3],90
same,ED50,[7],2.5 mg/kg
same,IC50,[8],0.905 µM
same,MABP,[5],117
ClCc1nnc2ccc(-c3ccccc3)nn12,ED50,[9],inactive
same,inhibition,[2],45%
same,inhibition,[10],47%
COc1cccc(-c2ccc3nncn3n2)c1,inhibition,[2],34%
same,inhibition,[10],29%
same,ED50,[11],50 mg/kg
COCc1nnc2ccc(-c3ccccc3)nn12,ED50,[6],9.5 mg/kg
same,inhibition,[2],< 10%
same,ED50,[12],6.4 mg/kg
Clc1ccccc1-c1ccc2nncn2n1,ED50,[4],18 mg/kg
same,MABP,[3],127
CCCC(C)(COC(N)=O)COC(N)=O,inhibition,[2],1.8%
COc1ccc(-c2ccc3nnc(C)n3n2)cc1,ED50,[1],inactive
Cc1cccc(-c2ccc3nncn3n2)c1,ED50,[4],~50 mg/kg
CCc1nnc2ccc(-c3cccc(C(F)(F)F)c3)nn12,ED50,[4],24 mg/kg
same,inhibition,[2],73%
same,IC50,[8],0.28 µM
Cc1cc2nnc(C)n2nc1-c1ccc(F)cc1,ED50,[1],inactive
same,inhibition,[2],< 10%
Cc1cc2nncn2nc1-c1cccc(C(F)(F)F)c1,ED50,[4],12.9 mg/kg
same,inhibition,[2],21%
Cc1nnc2ccc(-c3ccc(Cl)cc3)nn12,ED50,[6],9.9 mg/kg
same,inhibition,[2],28%
same,ED50,[12],10 mg/kg
Cc1nnc2ccc(-c3cccc(F)c3)nn12,ED50,[4],3.1 mg/kg
same,inhibition,[2],47%
same,inhibition,[10],43%
same,IC50,[8],1.2 µM
Cc1cc2nncn2nc1-c1cccc(C#N)c1,ED50,[4],34 mg/kg
same,MABP,[3],88
same,MABP,[5],135
Cc1nnc2ccc(-c3ccc(C(F)(F)F)cc3)nn12,inhibition,[2],17%
same,ED50,[11],15 mg/kg
same,MABP,[13],Toxic
same,ED50,[14],inactive
same,MABP,[5],157
same,MABP,[15],123
Cc1nnc2ccc(-c3cccc(C(F)(F)F)c3)nn12 [CI-218872],ED50,[16],2.5 mg/kg
same,ED50,[17],1 mg/kg
same,ED50,[6],1.7 mg/kg
same,ED50,[18],2 mg/kg
same,inhibition,[2],77%
same,ED50,[19],1.8 mg/kg
same,ED50,[20],0.5 mg/kg
same,ED50,[12],1.1 mg/kg
same,ED50,[21],1.7 mg/kg
same,IC50,[8],0.116 µM
same,ED50,[22],0.7 mg/kg
same,ED50,[23],0.6 mg/kg
COc1cccc(-c2ccc3nnc(C)n3n2)c1,inhibition,[2],74%
same,IC50,[8],0.309 µM
Cc1nnc2ccc(-c3ccccc3Cl)nn12,ED50,[4],14 mg/kg
same,inhibition,[2],< 10%
same,MABP,[3],123
Cc1cccc(-c2ccc3nnc(C)n3n2)c1,ED50,[4],~50 mg/kg
same,inhibition,[2],68%
Cc1nnc2ccc(-c3cccc([N+](=O)[O-])c3)nn12,ED50,[4],11.6 mg/kg
same,inhibition,[2],53%
FC(F)(F)c1nnc2ccc(-c3ccccc3)nn12,ED50,[6],15 mg/kg
same,ED50,[12],18 mg/kg
CCCc1nnc2ccc(-c3ccccc3)nn12,inhibition,[2],38%
same,MABP,[3],110
same,MABP,[5],145
CCc1nnc2ccc(-c3ccccc3)nn12,ED50,[24],inactive
Cc1nnc2ccc(-c3ccccc3)nn12,ED50,[6],2.3 mg/kg
same,inhibition,[2],55%
same,ED50,[12],2.9 mg/kg
same,IC50,[8],0.633 µM
Cc1nnc2ccc(-c3cccc(Cl)c3)nn12,ED50,[6],8 mg/kg
same,inhibition,[2],60%
same,inhibition,[10],61%
same,ED50,[12],4.8 mg/kg
same,IC50,[8],0.709 µM
Fc1ccccc1-c1ccc2nncn2n1,ED50,[4],17 mg/kg
same,inhibition,[2],16%
same,MABP,[3],112
c1ccc(Cc2nnc3ccc(-c4ccccc4)nn23)cc1,ED50,[1],inactive
CN1C(=O)CN=C(c2ccccc2)c2cc(Cl)ccc21 [DIAZEPAM],ED50,[4],1.8 mg/kg
Clc1cccc(-c2ccc3nncn3n2)c1,ED50,[4],8.2 mg/kg
same,inhibition,[2],30%
same,IC50,[8],2.25 µM
